The text below walks through data of paper PMC10784678 (Food Chemistry: X, 2023).

For assay [1], the target named is T1, DPP-IV (Homo sapiens, UniProt P27487). Put plainly: biochemical.
The target in assay [2] is T1, DPP-IV. The conditions noted are these: read-out: IC50 DPP-IV; ref Li et al., 2022; cited from earlier work.
In assay [3] the test system is Caco-2 cells. Kind of assay: Inhibition of H2O2-induced intracellular ROS production. The class given is cell-based. The conditions noted are these: positive control 10 μg/mL, 1.0 mmol/L H2O2 6 h; H2O2 group 181.61 %.
Assay [4] relates to Caco-2 cells. Put plainly: Cytoprotective activity against H2O2-induced cell apoptosis. The conditions noted are these: positive control 10 μg/mL; H2O2 group 23.84 %, control 3.92 %. The class given is cell-based.
Assay [5] in a line: DPPH radical scavenging activity. The conditions noted are these: positive control. In a few lines: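 Test fractions in 80 % methanol at 2–14 µg/mL; positive control at 1–7 µg/mL. 50 µL sample plus 200 µL 0.1 mM DPPH in methanol, kept from light and shaken 30 min, then read at 517 nm.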
Assay [6] is described as follows: ABTS radical scavenging activity. The conditions noted are these: positive control. The method, boiled down: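 Test fractions in 70 % ethanol at 2–8 µg/mL; positive control at 1–7 µg/mL. Radical made by holding 7 mM ABTS with 0.14 M K₂S₂O₈ for 14 h, then diluted 35-fold in anhydrous ethanol. Sample mixed with radical solution, 6 min dark at 30°C, A734.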
A further assay concerns the target α-glucosidase (Saccharomyces cerevisiae, UniProt P53341). The conditions noted are these: read-out: IC50 α-glucosidase; ref Tan et al. (2017); cited from earlier work.
The mark [7] stands for this setting: read-out: IC50 DPP-Ⅳ, phenolic standards.

Molecules are shown by their SMILES. Values after ≈ are worked out from the molar mass of the structure shown. Read-outs that look alike come from different tables or passages of the source.

T1 sequence (P27487 whole entry): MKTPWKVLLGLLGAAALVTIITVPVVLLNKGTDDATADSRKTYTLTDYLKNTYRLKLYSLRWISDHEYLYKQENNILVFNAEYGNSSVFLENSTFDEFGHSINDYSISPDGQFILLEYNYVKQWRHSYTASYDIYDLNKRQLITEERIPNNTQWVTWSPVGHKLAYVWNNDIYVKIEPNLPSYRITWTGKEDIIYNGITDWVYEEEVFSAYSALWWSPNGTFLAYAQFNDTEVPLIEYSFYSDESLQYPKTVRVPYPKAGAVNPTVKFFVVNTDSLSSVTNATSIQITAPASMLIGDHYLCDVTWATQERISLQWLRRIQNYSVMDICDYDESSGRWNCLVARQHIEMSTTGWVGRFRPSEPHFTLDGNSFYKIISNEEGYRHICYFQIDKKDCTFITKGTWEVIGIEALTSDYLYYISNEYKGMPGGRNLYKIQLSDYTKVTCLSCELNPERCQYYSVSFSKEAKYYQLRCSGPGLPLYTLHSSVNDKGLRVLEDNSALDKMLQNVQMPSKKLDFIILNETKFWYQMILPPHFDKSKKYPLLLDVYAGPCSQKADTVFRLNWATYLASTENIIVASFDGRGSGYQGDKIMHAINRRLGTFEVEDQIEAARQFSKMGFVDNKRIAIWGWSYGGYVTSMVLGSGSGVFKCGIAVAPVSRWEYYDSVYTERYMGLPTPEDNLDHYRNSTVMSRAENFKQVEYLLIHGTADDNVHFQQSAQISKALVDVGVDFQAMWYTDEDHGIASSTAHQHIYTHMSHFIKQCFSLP
Chain of α-glucosidase (P53341 whole entry): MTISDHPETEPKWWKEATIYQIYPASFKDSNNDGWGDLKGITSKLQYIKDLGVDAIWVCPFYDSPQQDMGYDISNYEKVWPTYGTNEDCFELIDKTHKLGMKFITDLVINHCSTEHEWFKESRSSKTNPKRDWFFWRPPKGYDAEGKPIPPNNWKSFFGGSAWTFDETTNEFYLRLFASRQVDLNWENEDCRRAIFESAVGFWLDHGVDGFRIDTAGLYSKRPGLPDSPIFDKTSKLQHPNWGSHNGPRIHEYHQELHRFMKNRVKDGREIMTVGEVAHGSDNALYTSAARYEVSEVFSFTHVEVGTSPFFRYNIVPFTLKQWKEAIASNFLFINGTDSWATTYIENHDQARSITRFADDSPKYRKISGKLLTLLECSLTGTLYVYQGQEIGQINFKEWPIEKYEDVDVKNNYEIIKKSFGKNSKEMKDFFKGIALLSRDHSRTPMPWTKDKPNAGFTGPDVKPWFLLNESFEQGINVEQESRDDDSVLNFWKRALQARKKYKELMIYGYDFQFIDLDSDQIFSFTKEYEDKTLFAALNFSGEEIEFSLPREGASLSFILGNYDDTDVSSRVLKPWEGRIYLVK

`Oc1cc(O)c2c(c1)O[C@H](c1ccc(O)c(O)c1)[C@@H](O)C2` [(+) - Catechin]: on DPP-IV [1] (setting [7]), the IC50 (usually the concentration that inhibits the measured activity by half) is 132.8 ± 0.99 µM.

As for `Oc1cc(O)c2c(c1)O[C@H](c1ccc(O)c(O)c1)[C@H](O)C2` [(-) - Epicatechin], the IC50 at DPP-IV [1] is 104.3 ± 0.95 µM.

`O=C(O)/C=C/c1ccc(O)c(O)c1` [Caffeic acid] came in with an IC50 against DPP-IV [1] of 162.48 ± 0.16 µM. With `O=C(/C=C/c1ccc(O)c(O)c1)O[C@@H]1C[C@](O)(C(=O)O)C[C@@H](O)[C@H]1O` [Chlorogenic acid], the IC50 was 31.2 ± 2.58 µM against DPP-IV [1] and 78.8 µM on DPP-IV [2].

`Oc1cc(O)c2c(c1)O[C@H](c1cc(O)c(O)c(O)c1)[C@@H](O)C2` [Gallocatechin]: 81.9 ± 2.54 µM corresponded to half-maximal inhibition on DPP-IV [1] (IC50). As to `COC(=O)[C@]1(O)C[C@@H](O)[C@@H](O)[C@H](OC(=O)/C=C/c2ccc(O)c(O)c2)C1` [Methyl chlorogenic acid], the IC50 on DPP-IV [1] (setting [7]) worked out at 192 ± 1.93 µM. With `Oc1cc(O)c2c(c1)O[C@H](c1ccc(O)c(O)c1)[C@H](O)[C@H]2c1c(O)cc(O)c2c1O[C@H](c1ccc(O)c(O)c1)[C@@H](O)C2` [Procyanidin B1], the IC50 against DPP-IV [1] is more than 200 µM. Compound `O=C(O)c1ccc(O)c(O)c1` [Protocatechuic acid] came in with an IC50 at DPP-IV [1] of more than 200 µM.

On to `O=C(O)[C@]1(O)C[C@@H](O)[C@@H](O)[C@H](O)C1` [Quinic acid], for which, on DPP-IV [1], the 50% inhibitory concentration (IC50) is more than 200 µM. The compound `O=C(O)c1ccccc1O` [Salicylic acid] had an IC50 at DPP-IV [1] of more than 200 µM. On to `O=C1c2c(O)cc(O)cc2OC(c2ccc(O)c(O)c2)C1O` (centres unmarked) [Taxifolin], for which, on DPP-IV [1], the IC50 is 78.92 ± 0.62 µM. Regarding `O=C1O[C@H]([C@@H](O)CO)C(O)=C1O` [Vc], in the assay on Caco-2 cells [3], the “intracellular ROS level” value was 110.92%. Moreover, the apoptosis rate with Caco-2 cells [4] is 6.58%. Also, the “IC50 DPPH radical scavenging” value in assay [5] was 1.93 ± 0.01 µg/mL (≈ 11 µM). Further, in assay [6], the “IC50 ABTS radical scavenging” value was determined as 3.58 ± 0.03 µg/mL (≈ 20.3 µM). For `Oc1cc(O)c2c(c1)O[C@H](c1ccc(O)c(O)c1)[C@@H](O)C2` [catechin], the IC50 at α-glucosidase was 13.4 µM.
